Calls of active or inactive are those of the source. No cut-off for these calls is given here.

The results in this text go back to ChEMBL document CHEMBL2346594, “Synthesis and evaluation of an imidazole derivative-fluorescein conjugate” (Bioorg Med Chem, 2013).

In series [1] the test system is HCT-116. Briefly: Antiproliferative activity against human HCT116 cells expressing wild type p53 after 5 days by MTS assay. Type of series: functional, cell-based. The method, boiled down: (§1)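 Cells (wild-type or mutant p53) grown in recommended medium with 10% FBS at 37 °C under 5% CO2. Compounds were kept as 1 mmol/L DMSO stocks. Cells were seeded in 96-well plates and treated with serial concentrations (highest 10 µM) for 5 days, then read by MTS. Viability is % of untreated controls, mean SD, n = 4.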
On the technique in general: Tetrazolium dyes change colour on reduction, which living cells bring about.

Another series is filed under the species Homo sapiens. Briefly: Antiproliferative activity against human MDA-MB-435S cells harboring p53 mutant at 10 uM after 5 days by MTS assay. It is filed as functional, cell-based. Put shortly: as §1
Another series concerns SW480. The series is described as follows: Antiproliferative activity against human SW480 cells harboring p53 mutant at 10 uM after 5 days by MTS assay. It is filed as functional, cell-based. The method, boiled down: as §1
In series [2] the test system is SJSA-1. Briefly: Antiproliferative activity against human SJSA1 cells expressing wild type p53 after 5 days by MTS assay. It is filed as functional, cell-based. Put shortly: as §1
For a further series, the system named is RKO. Briefly: Antiproliferative activity against human RKO cells expressing wild type p53 after 5 days by MTS assay. Type of series: functional, cell-based. The method, boiled down: as §1
Another series deals with HeLa. The series is described as follows: Antiproliferative activity against human HeLa cells harboring p53 mutant at 10 uM after 5 days by MTS assay. It is filed as functional, cell-based. The method, boiled down:
as §1

Series [3] relates to SJSA-1. Briefly: Cellular uptake in human SJSA1 cells expressing wild type p53 at 1 to 5 uM after 1 hr by fluorometric analysis. It is filed as ADME, cell-based. Conditions: sjsa-1, 1 h. The method, boiled down: (§2)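 SJSA-1 or HCT116 cells were plated at 400,000/well and attached for 24 h. Fluorescein conjugate or free FAM was added at final 1 and 5 µM for 1 h at 37 °C, with DMSO and medium-only controls. Cells were washed three times in warm PBS, scraped and counted. About 10,000 cells/well were read by fluorescence at 485/520 nm; 3 runs per sample.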

The test system of series [4] is HCT-116. Briefly: Cellular uptake in human HCT116 cells expressing wild type p53 at 5 uM after 1 hr by fluorometric analysis in presence of nutlin-glycine. The conditions noted are these: hct-116, 1 h.
Series [5] relates to HCT-116. The series is described as follows: Cellular uptake in human HCT116 cells expressing wild type p53 at 1 to 5 uM after 1 hr by fluorometric analysis. It is filed as ADME, cell-based. The conditions noted are these: hct-116, 1 h. The method, boiled down:
as §2

The subject of series [6] is SJSA-1. Briefly: Cellular uptake in human SJSA1 cells expressing wild type p53 at 5 uM after 1 hr by fluorometric analysis in presence of nutlin-glycine. Type of series: ADME, cell-based. Conditions: sjsa-1, 1 h.

Take `COc1ccc(C2=N[C@@H](c3ccc(Cl)cc3)[C@@H](c3ccc(Cl)cc3)N2C(=O)N2CCNC(=O)C2)c(OC(C)C)c1` (relative stereo): the Activity entry with HCT-116 [1], in the series on SJSA-1 [2] and in the series with RKO was “Dose-dependent effect” in each case. Also, the outcome in the series filed under Homo sapiens, in the series on SW480 and in the series with HeLa was inactive.
For `CCOc1cc(OC)ccc1C1=N[C@@H](c2ccc(Br)cc2)[C@@H](c2ccc(Br)cc2)N1C(=O)N1CCN(CCOC(=O)CNC(=O)c2ccc(C(=O)O)c(-c3c4ccc(=O)cc-4oc4cc(O)ccc34)c2)CC1` (relative stereo), the Drug uptake result was “Active” in the series on SJSA-1 [3], “Not Active” in the series on HCT-116 [4], “Active” in the series with HCT-116 [5] and “Not Active” in the series with SJSA-1 [6].
Take `CCOc1cc(OC)ccc1C1=N[C@@H](c2ccc(Br)cc2)[C@@H](c2ccc(Br)cc2)N1C(=O)N1CCN(CCOC(=O)CN)CC1` (relative stereo): the Activity result in the series on HCT-116 [1], in the series on SJSA-1 [2] and with RKO was “Dose-dependent effect” each time. In addition, the result in the series filed under Homo sapiens, in the series with SW480 and in the series with HeLa was inactive.
